These results are taken from PMC5352491 (ACS chemical neuroscience, 2016).

“Also recorded” adds a separate entry of the source. Like-named read-outs stand apart in the source and are kept apart here.

Series [1] deals with human δ opioid receptor (δ-OR) (Homo sapiens, UniProt P41143). Nature of the series: calcium mobilization assay, δ-OR agonist activity. It is filed as cell-based. The note with it: for δ-OR agonist activity in HTS of extract / LC-MS fractions: approximately 20.0 μg/mL, DPDPE control 100 nM; for activity at δ-OR (agonist or antagonist): up to 50.0 μM. (In general: A change in cytosolic calcium serves as a functional read-out for many receptors and channels.)

Series [2] has as its target human μ opioid receptor (μ-OR) (Homo sapiens, UniProt P35372). Briefly: cell-based. It is filed as cell-based.
Series [3] deals with μ-OR. Nature of the series: fluorescent endocytosis assay. It is filed as cell-based. To be noted: 30 min; DAMGO 1 μM, others 10 μM.
Series [4] has as its system μ-OR. Briefly: biotin protection endocytosis assay. It is filed as cell-based. The note with it: 10 μM each, 30 min.
Series [5] has as its system WT C57BL/6 mice. Nature of the series: forced swim test, wild type mice. It counts as in vivo. To be noted: 40 mg/kg ip; for antidepressant-like activity in forced swim test: p = 0.003 vs saline, 40 mg/kg. The method in brief: (§1)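 Male C57BL/6 mice (wild type or δ-OR knockout littermates, 8–10 weeks, 9 per group) on a 12-h reversed light/dark cycle, tested in the dark phase after 2 h room habituation. Given saline vehicle or test compound (40 mg/kg ip), then placed in a water cylinder (30 cm diameter, 22–24 cm deep, 36.0 ± 0.2 °C) for 6 min. Video recorded; seconds immobile scored.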

Series [6] concerns δ-KO C57BL/6 mice. Briefly: forced swim test, δ-OR knockout mice. The note with it: 40 mg/kg ip, p = 0.20 vs saline. It is filed as in vivo. The method in brief:
as §1

Series [7] deals with WT C57BL/6 mice. To be noted: mouse, in vivo, ip, 40 mg/kg.
Series [8] has as its system δ-KO C57BL/6 mice. The note with it: mouse, in vivo, ip, 40 mg/kg.
Series [9] concerns WT C57BL/6 mice. The note with it: unknown target; cited from earlier work.
Series [10] deals with κ-OR (Homo sapiens, UniProt P41145). Nature of the series: κ-OR agonist/antagonist screen. It is filed as cell-based. To be noted: up to 50.0 μM.
For series [11], the target named is T1, human μ-OR (Homo sapiens, UniProt P35372). Briefly: cell-based. The note with it: HEK-293T, read-out: Gi Emax(%).
Target sequence in this assay (P35372 whole entry): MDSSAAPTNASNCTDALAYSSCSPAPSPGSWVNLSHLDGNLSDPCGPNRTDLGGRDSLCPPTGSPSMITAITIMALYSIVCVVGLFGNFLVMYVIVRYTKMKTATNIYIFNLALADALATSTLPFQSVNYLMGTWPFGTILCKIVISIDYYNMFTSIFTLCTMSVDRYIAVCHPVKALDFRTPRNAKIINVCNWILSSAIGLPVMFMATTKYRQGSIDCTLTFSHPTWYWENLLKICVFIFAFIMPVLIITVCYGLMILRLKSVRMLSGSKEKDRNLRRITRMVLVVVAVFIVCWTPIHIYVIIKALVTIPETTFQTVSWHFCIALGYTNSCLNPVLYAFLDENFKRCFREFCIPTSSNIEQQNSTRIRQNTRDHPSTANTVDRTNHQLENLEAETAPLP
For series [12], the target named is T1, human μ-OR. Nature of the series: cell-based. To be noted: HEK-293T, read-out: β-arrestin-2 Emax (%).
Target sequence in this assay (P35372 whole entry): as above
Target sequence in this assay (P32121 whole entry partner): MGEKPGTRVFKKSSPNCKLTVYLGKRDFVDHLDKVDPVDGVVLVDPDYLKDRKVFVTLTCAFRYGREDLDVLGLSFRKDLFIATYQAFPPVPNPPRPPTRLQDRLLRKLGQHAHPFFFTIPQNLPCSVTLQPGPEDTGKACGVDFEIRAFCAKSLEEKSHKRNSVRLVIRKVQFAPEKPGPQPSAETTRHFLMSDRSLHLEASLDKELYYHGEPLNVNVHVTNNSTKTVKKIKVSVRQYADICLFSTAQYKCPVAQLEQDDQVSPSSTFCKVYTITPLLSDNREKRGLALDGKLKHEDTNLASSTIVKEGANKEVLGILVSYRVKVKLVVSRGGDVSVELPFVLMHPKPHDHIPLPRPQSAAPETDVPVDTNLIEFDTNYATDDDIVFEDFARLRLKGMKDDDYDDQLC
For series [13], the system named is HEK 293T cells. Briefly: toxicity seen in the β-arrestin-2 recruitment assay. It counts as cell-based. To be noted: cells of the β-arrestin-2 dose-response.

Chain of human μ opioid receptor (μ-OR) (P35372 whole entry): as the sequence (P35372 whole entry) above
Chain of human δ opioid receptor (δ-OR) (P41143 whole entry): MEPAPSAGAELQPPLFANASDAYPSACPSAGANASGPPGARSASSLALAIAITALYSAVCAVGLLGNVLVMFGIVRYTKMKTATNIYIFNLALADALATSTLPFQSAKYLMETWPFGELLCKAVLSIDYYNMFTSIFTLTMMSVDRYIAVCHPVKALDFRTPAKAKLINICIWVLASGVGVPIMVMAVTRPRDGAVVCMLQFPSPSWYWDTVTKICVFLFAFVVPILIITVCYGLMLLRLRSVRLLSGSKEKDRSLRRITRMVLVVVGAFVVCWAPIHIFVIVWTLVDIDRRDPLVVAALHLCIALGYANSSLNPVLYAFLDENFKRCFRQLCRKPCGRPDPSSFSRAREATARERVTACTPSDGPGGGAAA
Chain of κ-OR (P41145 whole entry): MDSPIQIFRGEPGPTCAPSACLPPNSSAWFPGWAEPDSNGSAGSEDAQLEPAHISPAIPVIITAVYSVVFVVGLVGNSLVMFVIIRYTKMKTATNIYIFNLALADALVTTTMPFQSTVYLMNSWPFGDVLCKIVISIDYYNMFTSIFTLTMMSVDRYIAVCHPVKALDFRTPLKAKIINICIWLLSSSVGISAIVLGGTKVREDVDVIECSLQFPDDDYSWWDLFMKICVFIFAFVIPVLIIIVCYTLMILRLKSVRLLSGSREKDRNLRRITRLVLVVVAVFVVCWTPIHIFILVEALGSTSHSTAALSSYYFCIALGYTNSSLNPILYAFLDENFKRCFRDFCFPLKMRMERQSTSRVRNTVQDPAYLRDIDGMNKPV

What is called EC50 is the concentration that produces a half-maximal response. In the case of `COc1cc2ccnc3c2c(c1O)NC=C3` [9-demethyl aaptamine (11), 9-demethyl aaptamine], the “δ-OR agonist activity in HTS of extract / LC-MS fractions” value in series [1] was “measurable δ-OR agonist activity”. For the same compound, the “μ-OR agonist activity in HTS of extract / LC-MS fractions” value in series [2] was “very weak partial agonism”. Further, the EC50 in series [2] (read-out: EC50 μ-OR) was determined as 6.03 ± 1.2 µM.
As to `O=C1c2ccccc2-[n+]2ccc3c([nH]c4cc(Br)ccc43)c21` [10 bromofascaplysin (18), 10 bromofascaplysin], in [2] (read-out: EC50 μ-OR), the concentration giving a half-maximal response (EC50) is 4.2 ± 3.7 µM.
On to `C[C@@H](NC(=O)[C@@H](N)Cc1ccc(O)cc1)C(=O)NCC(=O)N(C)[C@@H](Cc1ccccc1)C(=O)NCCO` [DAMGO (6), DAMGO], for which the “μ-OR endocytosis by immunofluorescence” value in series [3] is “also promoted endocytosis; also recorded: promoted μ-OR endocytosis”. In addition, the “μ-OR endocytosis, biotin protection assay” value was “promoted significant endocytosis” in series [4] and “promoted μ-OR endocytosis” in series [4] (listed as DAMGO).
In the case of `COc1cc2ccnc3c2c(c1OC)NC=C3` [aaptamine (10), aaptamine], the EC50 in series [1] came out at 5.1 ± 0.2 µM; in [2], 10.1 ± 1.4 µM. Besides, the “antidepressant-like activity in forced swim test” value is recorded as “showed antidepressant-like activity in WT” in [5] (listed as Aaptamine) and “showed antidepressant-like activity” in [5] (listed as aaptamine). In addition, the “time immobile in forced swim test (average)” value in series [5] (saline ~30 s) is ~ 10 s. Further, the “effect in forced swim test” value in series [6] (listed as Aaptamine) is on record as “antidepressant-like activity in WT but not δ-KO mice”; in series [6] (listed as aaptamine), “no effect”. For the same compound, the “effect on general locomotion” value in [7] and in series [8] was “no effect on general locomotion” in each case. Further, the “effect on immobility time in forced swim test” value in [9] is given as “significant effect on the immobility time”.
With `COC1=Cc2ccnc3ccnc(c23)C1=O` [demethyl (oxy) –aaptamine (12), demethyl (oxy) –aaptamine], in [1], the “δ-OR agonist activity in HTS of extract / LC-MS fractions” value is listed as “measurable δ-OR agonist activity”. Moreover, in series [2], the “μ-OR agonist activity in HTS of extract / LC-MS fractions” value is recorded as “very weak partial agonism”. For the same compound, in [2] (read-out: EC50 μ-OR), the EC50 worked out at 4.1 ± 1.2 µM.
Broadly, the Emax is the maximal effect, on the per cent scale that the assay sets. `O=C1c2ccccc2-[n+]2ccc3c([nH]c4ccccc43)c21` [fascaplysin (17), fascaplysin]: the “activity at δ-OR (agonist or antagonist)” value in [1] is “no significant agonist or antagonist activity”. In series [2], this compound gave an EC50 of 6.3 ± 0.2 µM. For the same compound, the Emax in series [2] (read-out: Emax at the μ-OR) is 100%; in series [11] it was 111%; in series [12] it was 78%. Besides, the “activity at κ-OR (agonist or antagonist)” value in series [10] is recorded as “no significant agonist or antagonist activity”. In addition, the “μ-OR endocytosis by immunofluorescence” value in series [3] is on record as “promoted substantial endocytosis; also recorded: promoted μ-OR endocytosis”. Moreover, in [4], the “μ-OR endocytosis, biotin protection assay” value was “promoted substantial endocytosis; also recorded: promoted μ-OR endocytosis”. Moreover, in [13], the toxic concentration result is reported as “higher than 50 μM”.
As for `CCC(=O)C(CC(C)N(C)C)(c1ccccc1)c1ccccc1` (centres unmarked) [methadone (S6), methadone], the “μ-OR endocytosis by immunofluorescence” value in series [3] was “also promoted endocytosis; also recorded: promoted μ-OR endocytosis”. The “μ-OR endocytosis, biotin protection assay” value in series [4] is listed as “promoted significant endocytosis; also recorded: promoted μ-OR endocytosis”.
Regarding `CN1CC[C@]23c4c5ccc(O)c4O[C@H]2[C@@H](O)C=C[C@H]3[C@H]1C5` [morphine (1), morphine], the “μ-OR endocytosis by immunofluorescence” value in [3] is on record as “did not promote significant endocytosis”. The “μ-OR endocytosis, biotin protection assay” value in series [4] is given as “induced no significant endocytosis”.
Take `CNc1c2c(c3nc4ccccc4c4c3c1N=C4)NCCC2=O` [plakinidine A (19), plakinidine A]: the “activity at δ-OR (agonist or antagonist)” value in series [1] is recorded as “not active”. Also, the “activity at μ-OR (agonist or antagonist)” value in [2] was “not active”.
As for `CC(C)c1c2c(c3nc4ccccc4c4c3c1N=C4)NCCC2=O` [plakinidine B (20), plakinidine B], in series [1], the “activity at δ-OR (agonist or antagonist)” value is given as “not active”. Moreover, in series [2], the “activity at μ-OR (agonist or antagonist)” value is “not active”.
For mitragynine [mitragynine (21)], the “μ-OR endocytosis by immunofluorescence” value in series [3] is given as “did not promote receptor endocytosis”.
